Reference: article PMC11904481 (ESMO Open, 2025)
Values joined by “and” are separate entries in the source; they are usually repeats but may differ in a detail not shown here. Equal entries are not always repeated.

Tested on: patients with locally advanced unresectable or metastatic, relapsed and/or refractory nonhematological malignancies
Assay: Phase I safety: adverse events
Format: in vivo, human
Method in brief: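 Adverse events were graded by NCI CTCAE v4.03 across three i.v. schedules of the test compound (0.45-11.3 mg/kg; weekly per 28-day cycle, or days 1, 4, 8 ±11, 15 per 21-day cycle). Special-interest events covered retinal dysfunction symptoms and documented retinal disorders. Clustered signs were grouped as 'infusion reaction'. QTc was calculated with the Fridericia correction.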

[1] = schedule 3 cohort 5, 11.3 mg/kg
[2] = schedule 3 cohort 6, 11.3 mg/kg
[3] = schedules 1/2 cohort 1, 0.45 mg/kg

O=C1Nc2cc3[nH]nc(-c4ccncc4)c3cc2CN1Cc1ccccc1 [KO-947]
11 n: Total number of treatment-related TEAEs (schedule 3 cohort 1, 3.6 mg/kg) | AESI: Total number of AEs (schedule 3 cohort 3, 6.4 mg/kg)
4 (15) n (%): AESI: Macular edema (schedule 3 total N = 27) | AESI: Photopsia (schedule 3 total N = 27) | AESI: Retinal detachment (schedule 3 total N = 27) | Treatment-related TEAE: Macular edema (schedule 3 total N = 27) | Treatment-related TEAE: Photopsia (schedule 3 total N = 27) | Treatment-related TEAE: Retinal detachment (schedule 3 total N = 27)
7%: grade ≥3 TEAE: infusion-related reaction (schedule 3) | grade ≥3 TEAE: respiratory tract infection (schedule 3)
2 n: AESI: Total number of AEs (schedule 3 cohort 2, 4.8 mg/kg)
38 n: Total number of treatment-related TEAEs (schedule 3 cohort 4, 7.2 mg/kg)
No deaths: deaths due to treatment-related TEAEs (all schedules)
3 days: median time to resolution of ocular events (cycle 1, range, 0-114 days)
136 n: Total number of treatment-related TEAEs (schedule 3 total N = 27)
3 (100) n (%): Patients with ≥1 treatment-related TEAE (schedule 3 cohort 2, 4.8 mg/kg) | AESI: Eye disorders (schedule 3 cohort 4, 7.2 mg/kg) | AESI: Patients with ≥1 AE (schedule 3 cohort 4, 7.2 mg/kg) | Patients with ≥1 treatment-related TEAE (schedule 3 cohort 4, 7.2 mg/kg) | Patients with ≥1 treatment-related TEAE [2]
3 (11) n (%): AESI: Vitreous floaters (schedule 3 total N = 27) | Treatment-related TEAE: Dyspepsia (schedule 3 total N = 27) | Treatment-related TEAE: QTc prolongation (schedule 3 total N = 27) | Treatment-related TEAE: Vitreous floaters (schedule 3 total N = 27)
16 n: AESI: Total number of AEs [1]
50 n: Total number of treatment-related TEAEs [1] | AESI: Total number of AEs (schedule 3 total N = 27)
3 n: AESI: Total number of AEs [2]
33.3% and 33%: treatment-related blurred vision (schedule 3)
4 (67) n (%): AESI: Blurred vision [1] | Treatment-related TEAE: Blurred vision [1] | Treatment-related TEAE: Dermatitis acneiform [1]
2 (22) n (%): AESI: Subretinal fluid (schedule 3 cohort 3, 6.4 mg/kg) | Treatment-related TEAE: Infusion-related reaction (schedule 3 cohort 3, 6.4 mg/kg) | Treatment-related TEAE: Subretinal fluid (schedule 3 cohort 3, 6.4 mg/kg)
25 (93) n (%): Patients with ≥1 treatment-related TEAE (schedule 3 total N = 27)
7 (78) n (%): AESI: Eye disorders (schedule 3 cohort 3, 6.4 mg/kg) | AESI: Patients with ≥1 AE (schedule 3 cohort 3, 6.4 mg/kg)
0 n (%): AESI: Blurred vision (schedule 3 cohort 1, 3.6 mg/kg) | AESI: Detachment of retinal pigment epithelium (schedule 3 cohort 1, 3.6 mg/kg) | AESI: Macular edema (schedule 3 cohort 1, 3.6 mg/kg) | AESI: Photopsia (schedule 3 cohort 1, 3.6 mg/kg) | AESI: Retinal detachment (schedule 3 cohort 1, 3.6 mg/kg) | Treatment-related TEAE: Blurred vision (schedule 3 cohort 1, 3.6 mg/kg) | Treatment-related TEAE: Dermatitis acneiform (schedule 3 cohort 1, 3.6 mg/kg) | Treatment-related TEAE: Diarrhea (schedule 3 cohort 1, 3.6 mg/kg) | Treatment-related TEAE: Dyspepsia (schedule 3 cohort 1, 3.6 mg/kg) | Treatment-related TEAE: Infusion-related reaction (schedule 3 cohort 1, 3.6 mg/kg) | Treatment-related TEAE: Macular edema (schedule 3 cohort 1, 3.6 mg/kg) | Treatment-related TEAE: Photopsia (schedule 3 cohort 1, 3.6 mg/kg) | Treatment-related TEAE: QTc prolongation (schedule 3 cohort 1, 3.6 mg/kg) | Treatment-related TEAE: Retinal detachment (schedule 3 cohort 1, 3.6 mg/kg) | AESI: Blurred vision (schedule 3 cohort 2, 4.8 mg/kg) | AESI: Detachment of retinal pigment epithelium (schedule 3 cohort 2, 4.8 mg/kg) | AESI: Macular edema (schedule 3 cohort 2, 4.8 mg/kg) | AESI: Photopsia (schedule 3 cohort 2, 4.8 mg/kg) | AESI: Vitreous floaters (schedule 3 cohort 2, 4.8 mg/kg) | Treatment-related TEAE: Blurred vision (schedule 3 cohort 2, 4.8 mg/kg) | Treatment-related TEAE: Dermatitis acneiform (schedule 3 cohort 2, 4.8 mg/kg) | Treatment-related TEAE: Dyspepsia (schedule 3 cohort 2, 4.8 mg/kg) | Treatment-related TEAE: Infusion-related reaction (schedule 3 cohort 2, 4.8 mg/kg) | Treatment-related TEAE: Macular edema (schedule 3 cohort 2, 4.8 mg/kg) | Treatment-related TEAE: Photopsia (schedule 3 cohort 2, 4.8 mg/kg) | Treatment-related TEAE: QTc prolongation (schedule 3 cohort 2, 4.8 mg/kg) | Treatment-related TEAE: Vitreous floaters (schedule 3 cohort 2, 4.8 mg/kg) | AESI: Detachment of retinal pigment epithelium (schedule 3 cohort 3, 6.4 mg/kg) | AESI: Vitreous floaters (schedule 3 cohort 3, 6.4 mg/kg) | Treatment-related TEAE: Dermatitis acneiform (schedule 3 cohort 3, 6.4 mg/kg) | Treatment-related TEAE: QTc prolongation (schedule 3 cohort 3, 6.4 mg/kg) | Treatment-related TEAE: Vitreous floaters (schedule 3 cohort 3, 6.4 mg/kg) | AESI: Subretinal fluid (schedule 3 cohort 4, 7.2 mg/kg) | AESI: Vitreous floaters (schedule 3 cohort 4, 7.2 mg/kg) | Treatment-related TEAE: QTc prolongation (schedule 3 cohort 4, 7.2 mg/kg) | Treatment-related TEAE: Subretinal fluid (schedule 3 cohort 4, 7.2 mg/kg) | Treatment-related TEAE: Vitreous floaters (schedule 3 cohort 4, 7.2 mg/kg) | AESI: Macular edema [2] | AESI: Retinal detachment [2] | AESI: Vitreous floaters [2] | Treatment-related TEAE: Diarrhea [2] | Treatment-related TEAE: Dyspepsia [2] | Treatment-related TEAE: Macular edema [2] | Treatment-related TEAE: Retinal detachment [2] | Treatment-related TEAE: Vitreous floaters [2] | AESI: Blurred vision [3] | AESI: Eye disorders [3] | AESI: Macular edema [3] | AESI: Retinal edema [3] | AESI: Subretinal fluid [3] | AESI: Vitreous floaters [3] | Patients with ≥1 AESI [3]
1 (100) n (%): Patients with ≥1 treatment-related TEAE [3]
9 n: Total number of treatment-related TEAEs (schedule 3 cohort 2, 4.8 mg/kg) | Total number of treatment-related TEAEs [2]
11%: treatment-related QTc prolongation (schedule 3) | treatment-related dyspepsia (schedule 3) | treatment-related vitreous floaters (schedule 3)
67%: patients with grade ≥3 TEAEs (schedule 3)
no reports: retinal vein occlusion (all schedules)
6 (22) n (%): AESI: Subretinal fluid (schedule 3 total N = 27) | Treatment-related TEAE: Dermatitis acneiform (schedule 3 total N = 27) | Treatment-related TEAE: Diarrhea (schedule 3 total N = 27) | Treatment-related TEAE: Infusion-related reaction (schedule 3 total N = 27) | Treatment-related TEAE: Subretinal fluid (schedule 3 total N = 27)
6 (100) n (%): AESI: Eye disorders [1] | AESI: Patients with ≥1 AE [1] | Patients with ≥1 treatment-related TEAE [1]
14 patients: dose interruptions due to toxicity (all schedules)
82%: patients with at least one AESI (schedule 3)
2 (33) n (%): AESI: Macular edema [1] | Treatment-related TEAE: Diarrhea [1] | Treatment-related TEAE: Infusion-related reaction [1] | Treatment-related TEAE: Macular edema [1]
22 (82) n (%): AESI: Eye disorders (schedule 3 total N = 27) | AESI: Patients with ≥1 AE (schedule 3 total N = 27)
1 (17) n (%): AESI: Detachment of retinal pigment epithelium [1] | AESI: Photopsia [1] | AESI: Retinal detachment [1] | AESI: Subretinal fluid [1] | AESI: Vitreous floaters [1] | Treatment-related TEAE: Dyspepsia [1] | Treatment-related TEAE: Photopsia [1] | Treatment-related TEAE: QTc prolongation [1] | Treatment-related TEAE: Retinal detachment [1] | Treatment-related TEAE: Subretinal fluid [1] | Treatment-related TEAE: Vitreous floaters [1]
14 n: AESI: Total number of AEs (schedule 3 cohort 4, 7.2 mg/kg)
1 (33) n (%): AESI: Subretinal fluid (schedule 3 cohort 1, 3.6 mg/kg) | Treatment-related TEAE: Subretinal fluid (schedule 3 cohort 1, 3.6 mg/kg) | AESI: Retinal detachment (schedule 3 cohort 2, 4.8 mg/kg) | AESI: Subretinal fluid (schedule 3 cohort 2, 4.8 mg/kg) | Treatment-related TEAE: Diarrhea (schedule 3 cohort 2, 4.8 mg/kg) | Treatment-related TEAE: Retinal detachment (schedule 3 cohort 2, 4.8 mg/kg) | Treatment-related TEAE: Subretinal fluid (schedule 3 cohort 2, 4.8 mg/kg) | AESI: Blurred vision (schedule 3 cohort 4, 7.2 mg/kg) | AESI: Detachment of retinal pigment epithelium (schedule 3 cohort 4, 7.2 mg/kg) | AESI: Macular edema (schedule 3 cohort 4, 7.2 mg/kg) | AESI: Photopsia (schedule 3 cohort 4, 7.2 mg/kg) | AESI: Retinal detachment (schedule 3 cohort 4, 7.2 mg/kg) | Treatment-related TEAE: Blurred vision (schedule 3 cohort 4, 7.2 mg/kg) | Treatment-related TEAE: Dermatitis acneiform (schedule 3 cohort 4, 7.2 mg/kg) | Treatment-related TEAE: Dyspepsia (schedule 3 cohort 4, 7.2 mg/kg) | Treatment-related TEAE: Infusion-related reaction (schedule 3 cohort 4, 7.2 mg/kg) | Treatment-related TEAE: Macular edema (schedule 3 cohort 4, 7.2 mg/kg) | Treatment-related TEAE: Photopsia (schedule 3 cohort 4, 7.2 mg/kg) | Treatment-related TEAE: Retinal detachment (schedule 3 cohort 4, 7.2 mg/kg) | AESI: Blurred vision [2] | AESI: Detachment of retinal pigment epithelium [2] | AESI: Photopsia [2] | AESI: Subretinal fluid [2] | Treatment-related TEAE: Blurred vision [2] | Treatment-related TEAE: Dermatitis acneiform [2] | Treatment-related TEAE: Infusion-related reaction [2] | Treatment-related TEAE: Photopsia [2] | Treatment-related TEAE: Subretinal fluid [2]
4 n: AESI: Total number of AEs (schedule 3 cohort 1, 3.6 mg/kg)
7 patients: dose reductions due to toxicity (all schedules)
1 (11) n (%): AESI: Macular edema (schedule 3 cohort 3, 6.4 mg/kg) | AESI: Photopsia (schedule 3 cohort 3, 6.4 mg/kg) | AESI: Retinal detachment (schedule 3 cohort 3, 6.4 mg/kg) | Treatment-related TEAE: Diarrhea (schedule 3 cohort 3, 6.4 mg/kg) | Treatment-related TEAE: Dyspepsia (schedule 3 cohort 3, 6.4 mg/kg) | Treatment-related TEAE: Macular edema (schedule 3 cohort 3, 6.4 mg/kg) | Treatment-related TEAE: Photopsia (schedule 3 cohort 3, 6.4 mg/kg) | Treatment-related TEAE: Retinal detachment (schedule 3 cohort 3, 6.4 mg/kg)
9 (33) n (%): AESI: Blurred vision (schedule 3 total N = 27) | Treatment-related TEAE: Blurred vision (schedule 3 total N = 27)
3 (33) n (%): AESI: Blurred vision (schedule 3 cohort 3, 6.4 mg/kg) | Treatment-related TEAE: Blurred vision (schedule 3 cohort 3, 6.4 mg/kg)
15%: patients discontinued owing to AEs (schedule 3) | patients with grade ≥3 treatment-related TEAEs (schedule 3) | treatment-related macular edema (schedule 3) | treatment-related photopsia (schedule 3) | treatment-related retinal detachment (schedule 3)
8 (89) n (%): Patients with ≥1 treatment-related TEAE (schedule 3 cohort 3, 6.4 mg/kg)
33%: AESI blurred vision (schedule 3)
19 n: Total number of treatment-related TEAEs (schedule 3 cohort 3, 6.4 mg/kg)
2 (67) n (%): AESI: Eye disorders (schedule 3 cohort 1, 3.6 mg/kg) | AESI: Patients with ≥1 AE (schedule 3 cohort 1, 3.6 mg/kg) | AESI: Vitreous floaters (schedule 3 cohort 1, 3.6 mg/kg) | Patients with ≥1 treatment-related TEAE (schedule 3 cohort 1, 3.6 mg/kg) | Treatment-related TEAE: Vitreous floaters (schedule 3 cohort 1, 3.6 mg/kg) | AESI: Eye disorders (schedule 3 cohort 2, 4.8 mg/kg) | AESI: Patients with ≥1 AE (schedule 3 cohort 2, 4.8 mg/kg) | Treatment-related TEAE: Diarrhea (schedule 3 cohort 4, 7.2 mg/kg) | AESI: Eye disorders [2] | AESI: Patients with ≥1 AE [2] | Treatment-related TEAE: QTc prolongation [2]
